{"data": "Assay results collected from several papers", "cell line": "K562", "observed": "cell growth or viability", "note": "Lines come from different studies, so protocols differ."}
{"Structure (SMILES)": "CCCCC1=CC2C=CC=CC1C2C1CCCCC1=O (centres unmarked)", "method": "flow cytometry", "IC50": "29 nM"}
{"Structure (SMILES)": "C#CCSc1nc(Sc2nnnn2-c2ccccc2)c2nnn(Cc3ccc(OC)cc3)c2n1", "method": "MTS", "time": "6 days", "IC50": "7240 nM"}
{"Structure (SMILES)": "O=C1NC(=NCc2cccs2)S/C1=C\\c1ccc2ncccc2c1", "IC50": "> 10000 nM"}
{"Structure (SMILES)": "CC(C)(C)SCCCC1=CC2C=CC=CC1C2C1CCCCC1=O (centres unmarked)", "method": "flow cytometry", "IC50": "28 nM"}
{"Structure (SMILES)": "Cc1cc(NCCCCCCCNc2cc(C)nc3cc(N)ccc23)c2ccc(N)cc2n1", "method": "XTT", "time": "96 h", "IC50": "13000 nM"}
{"Structure (SMILES)": "COc1cc(Nc2nccc(-c3cnn4nc(OC)ccc34)n2)cc(C(F)(F)F)c1", "method": "ATP luminescence", "IC50": "260 nM"}
{"Structure (SMILES)": "N#CCCCC1=CC2C=CC=CC1C2C1CCCCC1=O (centres unmarked)", "method": "flow cytometry", "IC50": "31 nM"}
{"Structure (SMILES)": "COc1ccc(/C=C\\c2cc(OC)c(OC)c(OC)c2)cc1O", "IC50": "5 nM"}
{"Structure (SMILES)": "CCCON(Cc1ccc(C(=O)NO)cc1)C(=O)Nc1ccccc1", "method": "ATP luminescence", "time": "72 h", "IC50": "1770 nM"}
{"Structure (SMILES)": "COc1cc(C=NNc2ncnc3c2cnn3-c2ccccc2)ccc1O", "method": "XTT", "time": "72 h", "IC50": "3240 nM"}
{"Structure (SMILES)": "N#CCCC1=CC2C=CC=CC1C2C1CCCCC1=O (centres unmarked)", "method": "flow cytometry", "IC50": "57 nM"}
{"Structure (SMILES)": "CN1c2ccccc2C(=O)N2[C@H](C(=O)Nc3ccc(/C=C/C(=O)NO)cc3)Cc3c([nH]c4ccccc34)[C@@H]12", "IC50": "1000 nM"}
{"Structure (SMILES)": "c1ccc(-c2n[nH]cc2-c2ccnc(-c3ccc(OCCn4ccnc4)cc3)c2)nc1", "method": "XTT", "time": "72 h", "IC50": "20000 nM"}
{"Structure (SMILES)": "CCCCc1ccc2[nH]c(NC(=O)OC)nc2c1", "method": "CCK-8", "time": "72 h", "IC50": "61.2 nM"}
{"Structure (SMILES)": "CCOC(=O)CCC1=CC2C=CC=CC1C2C1CCCCC1=O (centres unmarked)", "method": "flow cytometry", "IC50": "21 nM"}
{"Structure (SMILES)": "CC[C@@H](C)[C@H](N)C(=O)N1Cc2ccccc2C1", "method": "ATP luminescence", "IC50": "> 60000 nM"}
{"Structure (SMILES)": "C[C@H](O)C(=O)CCCCCCC(=O)Nc1cccc(-c2cn(-c3ccccc3)nn2)c1", "method": "thymidine uptake", "IC50": "7120 nM"}
